Measurements: ChEMBL document CHEMBL4619765 (J Nat Prod, 2020)
Calls of active or inactive are those of the source. The calls are words filed in the database; no cut-off is given here.

How the values were obtained:
[1] = Inhibition of complex 1 in bovine heart mitochondrial membranes in presence of NADH; parameters: species or system Bos taurus
PNT2 [2] = test: Inhibition of complex 1 in human PNT2 cells assessed as reduction in oxygen rate at 1 uM incubated for 1 hr followed by rotenone and antimycin addition; assay type: cell-based
Procedure, shortened: (§1)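 Cells seeded at 20,000/well on poly-L-lysine-coated Seahorse XF96 plates for 16 h, then moved into carbonate-free RPMI assay buffer (4.5 g/L glucose, pyruvate, GlutaMAX, pH 7.4). […] Rotenone-insensitive rate subtracted and traces normalized to 100% pre-addition. n = 6 treated, 16 controls; mean ± S.E.M.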

LNCaP C4-2 [3] = test: Inhibition of complex 1 in human C4-2 cells assessed as reduction in oxygen rate at 1 uM incubated for 1 hr followed by rotenone and antimycin addition; assay type: cell-based; procedure, shortened: as §1
LNCaP C4-2B [4] = test: Antiproliferative activity against human C4-2B cells at 1 uM after 150 hrs; assay type: functional, cell-based
Procedure, shortened: (§2)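 Seeded at 1,000 cells/well in RPMI 1640 with 10% FBS, 25 mM HEPES and 1 mM pyruvate; after 24 h, 1 μM rotenoid (ethanolic stock diluted in medium) or ethanol-only control added. Growth followed by live-cell imaging as confluence (% well area covered) until untreated control reached confluence; value at 150 h of treatment. Eight replicates per condition, mean ± S.E.M.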

LNCaP C4-2 [5] = test: Antiproliferative activity against human C4-2 cells at 1 uM after 150 hrs; assay type: functional, cell-based; procedure, shortened: as §2
LNCaP C4-2 [6] = test: Cytotoxicity against human C4-2 cells assessed as reduction in cell viability at 1 uM after 48 hrs by acridine orange/DAPI staining based assay; assay type: functional
Procedure, shortened: (§3)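 Cells trypsinized, pelleted, resuspended in PBS and stained with acridine orange/DAPI; viability and cell count read on an NC-3000 image cytometer. n = 4 treated, n = 10 control; mean ± S.E.M.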

PNT2 [7] = test: Cytotoxicity against human PNT2 cells assessed as reduction in cell viability at 1 uM after 48 hrs by acridine orange/DAPI staining based assay; details: pnt2, 48 h; procedure, shortened: as §3
LNCaP C4-2B [8] = test: Cytotoxicity against human C4-2B cells assessed as reduction in cell viability at 1 uM after 48 hrs by acridine orange/DAPI staining based assay; assay type: functional; procedure, shortened: as §3
PNT2 [9] = test: Inhibition of cell proliferation in human PNT2 cells at 1 uM after 150 hrs; assay type: cell-based; details: pnt2, 150 h; procedure, shortened: as §2
LNCaP C4-2B [10] = test: Inhibition of complex 1 in human C4-2B cells assessed as reduction in oxygen rate at 1 uM incubated for 1 hr followed by rotenone and antimycin addition; assay type: cell-based; procedure, shortened: as §1
LNCaP C4-2 [11] = test: Cytotoxicity against human C4-2 cells assessed as reduction in cell count at 1 uM after 48 hrs by acridine orange/DAPI staining based assay; assay type: functional; procedure, shortened: as §3
LNCaP C4-2B [12] = test: Cytotoxicity against human C4-2B cells assessed as reduction in cell count at 1 uM after 48 hrs by acridine orange/DAPI staining based assay; assay type: functional; procedure, shortened: as §3
MEF = test: Cytotoxicity against PTEN-deficient MEF at 0.5 uM after 24 hrs by MTT assay relative to control; assay type: cell-based; details: mouse
PNT2 [13] = test: Cytotoxicity against human PNT2 cells assessed as reduction in cell count at 1 uM after 48 hrs by acridine orange/DAPI staining based assay; details: pnt2, 48 h; procedure, shortened: as §3
LNCaP = test: Cytotoxicity against human LNCAP cells; assay type: functional; details: read-out: ED50 (the source's name)

Q: For `COc1cc2c(cc1OC)[C@@H]1[C@H](O)c3ccc4c(c3O[C@@H]1CO2)C=CC(C)(C)O4`, which IC50 [1] is on record?
A: 0.0146 µM

Q: With `COc1cc2c(cc1OC)[C@]1(O)C(=O)c3ccc4c(c3O[C@@H]1CO2)C[C@H](C(C)(O)CO)O4` (stereo not given in full) as the compound, how does the IC50 [1] read?
A: > 10 µM

Q: For `C=C(C)CCc1c(O)ccc2c1O[C@@H]1COc3cc(OC)c(OC)cc3[C@@H]1C2=O`, which IC50 [1] is on record?
A: 0.572 µM

Q: Which IC50 [1] does the source give for `COc1cc2c(cc1OC)[C@]1(O)[C@H](O)c3ccc4c(c3O[C@@H]1CO2)C[C@H](C(C)(C)O)O4` here?
A: > 10 µM

Q: For `COc1cc2c(cc1OC)[C@]1(O)[C@H](O)c3ccc4c(c3O[C@@H]1CO2)C=CC(C)(C)O4`, which IC50 [1] is on record?
A: 0.135 µM

Q: With `C=C(C)[C@H]1Cc2c(ccc3c2O[C@@H]2COc4cc(OC)c(OC)cc4[C@]2(O)[C@@H]3O)O1` as the compound, how does the IC50 [1] read?
A: 0.125 µM

Q: For `COc1cc2c(cc1OC)[C@@H]1C(=O)c3ccc4c(c3O[C@@H]1CO2)C[C@H](C(C)(O)CO)O4` (stereo not given in full), which IC50 [1] is on record?
A: 1.8 µM

Q: What about the inhibition (PNT2 [2]) of the same compound?
A: Active

Q: What about the inhibition (LNCaP C4-2 [3]) of the same compound?
A: Active

Q: What about the Activity (LNCaP C4-2B [4]) of the same compound?
A: Active

Q: What about the Activity (LNCaP C4-2 [5]) of the same compound?
A: Active

Q: And the Activity (LNCaP C4-2 [6])?
A: inactive

Q: What about the Activity (PNT2 [7]) of the same compound?
A: Non-Toxic

Q: What about the Activity (LNCaP C4-2B [8]) of the same compound?
A: inactive

Q: What about the Activity (PNT2 [9]) of the same compound?
A: Non-Toxic

Q: What about the inhibition (LNCaP C4-2B [10]) of the same compound?
A: Active

Q: And the Activity (LNCaP C4-2 [11])?
A: Active

Q: With `C=C(CO)[C@H]1Cc2c(ccc3c2O[C@@H]2COc4cc(OC)c(OC)cc4[C@@H]2[C@@H]3O)O1` as the compound, how does the IC50 [1] read?
A: 0.458 µM

Q: With `C=C(CO)[C@H]1Cc2c(ccc3c2O[C@@H]2COc4cc(OC)c(OC)cc4[C@]2(O)[C@@H]3O)O1` as the compound, how does the IC50 [1] read?
A: > 10 µM

Q: Which IC50 [1] does the source give for `C=C(C)[C@H]1Cc2c(ccc3c2O[C@@H]2COc4cc(OC)c(OC)cc4[C@@H]2[C@@H]3O)O1` here?
A: 0.0114 µM

Q: For `COc1cc2c(cc1OC)[C@]1(O)[C@H](O)c3ccc4c(c3O[C@@H]1CO2)C[C@H](C(C)(O)CO)O4` (stereo not given in full), which IC50 [1] is on record?
A: > 10 µM

Q: For `COc1cc2c(cc1OC)[C@@H]1[C@H](O)c3ccc4c(c3O[C@@H]1CO2)C[C@H](C(C)(C)O)O4`, which IC50 [1] is on record?
A: 0.75 µM

Q: Which IC50 [1] does the source give for `C=C(C)C(=O)Cc1c(O)ccc2c1O[C@@H]1COc3cc(OC)c(OC)cc3[C@]1(O)C2=O` here?
A: > 10 µM

Q: For `C=C(C)C(=O)Cc1c(O)ccc2c1O[C@@H]1COc3cc(OC)c(OC)cc3[C@@H]1C2=O`, which IC50 [1] is on record?
A: 2.57 µM

Q: For `COc1cc2c(cc1OC)[C@]1(O)C(=O)c3ccc4c(c3O[C@@H]1CO2)C[C@H](C(C)(C)O)O4`, which IC50 [1] is on record?
A: > 10 µM

Q: With `COc1cc2c(cc1OC)[C@@H]1C(=O)c3ccc4c(c3O[C@@H]1CO2)C(O)C(O)C(C)(C)O4` (mixture of isomers) as the compound, how does the IC50 [1] read?
A: 5.31 µM

Q: Which IC50 [1] does the source give for `COc1cc2c(cc1OC)[C@@H]1C(=O)c3ccc4c(c3O[C@@H]1CO2)CCC(C)(CO)O4` (mixture of isomers) here?
A: 0.195 µM

Q: For `COc1cc2c(cc1OC)[C@@H]1C(=O)c3ccc4c(c3O[C@@H]1CO2)C[C@H](C(C)CO)O4` (mixture of isomers), which IC50 [1] is on record?
A: 0.228 µM

Q: What about the inhibition (PNT2 [2]) of the same compound?
A: Active

Q: What about the inhibition (LNCaP C4-2 [3]) of the same compound?
A: Active

Q: And the Activity (LNCaP C4-2B [12])?
A: Active

Q: What about the Activity (LNCaP C4-2B [4]) of the same compound?
A: Active

Q: And the Activity (LNCaP C4-2 [5])?
A: Active

Q: What about the Activity (LNCaP C4-2 [6]) of the same compound?
A: inactive

Q: And the Activity (PNT2 [7])?
A: Non-Toxic

Q: And the Activity (LNCaP C4-2B [8])?
A: inactive

Q: And the Activity (PNT2 [9])?
A: Non-Toxic

Q: And the inhibition (LNCaP C4-2B [10])?
A: Active

Q: And the Activity (LNCaP C4-2 [11])?
A: Active

Q: Which IC50 [1] does the source give for `COc1cc2c(cc1OC)[C@]1(O)C(=O)c3ccc4c(c3O[C@@H]1CO2)C[C@H](C(C)CO)O4` (mixture of isomers) here?
A: 3.58 µM

Q: With `COc1cc2c(cc1OC)[C@@H]1[C@H](O)c3ccc4c(c3O[C@@H]1CO2)C[C@H](C(C)CO)O4` (mixture of isomers) as the compound, how does the IC50 [1] read?
A: 0.46 µM

Q: With `COc1cc2c(cc1OC)[C@]1(O)[C@H](O)c3ccc4c(c3O[C@@H]1CO2)C[C@H](C(C)CO)O4` (mixture of isomers) as the compound, how does the IC50 [1] read?
A: 2.93 µM

Q: Which IC50 [1] does the source give for `COc1cc2c(cc1OC)[C@@H]1[C@H](O)c3ccc4c(c3O[C@@H]1CO2)C[C@H](C(C)(O)CO)O4` (mixture of isomers) here?
A: 4.57 µM

Q: Which IC50 [1] does the source give for `COc1cc2c(cc1OC)[C@@H]1C(=O)c3ccc4c(c3O[C@@H]1CO2)CC(O)C(C)(C)O4` (mixture of isomers) here?
A: 0.85 µM

Q: Which IC50 [1] does the source give for `C=C(CO)[C@H]1Cc2c(ccc3c2O[C@@H]2COc4cc(OC)c(OC)cc4[C@]2(O)C3=O)O1` [DABINOL] here?
A: 3.81 µM

Q: For `COc1cc2c(cc1OC)[C@@H]1C(=O)c3ccc4c(c3O[C@@H]1CO2)C[C@H](C(C)(C)O)O4` [DALPANOL], which IC50 [1] is on record?
A: 0.652 µM

Q: What about the inhibition (PNT2 [2]) of the same compound?
A: Active

Q: What about the inhibition (LNCaP C4-2 [3]) of the same compound?
A: Active

Q: And the Activity (LNCaP C4-2B [4])?
A: Active

Q: What about the Activity (LNCaP C4-2 [5]) of the same compound?
A: Active

Q: And the Activity (LNCaP C4-2 [6])?
A: inactive

Q: What about the Activity (PNT2 [7]) of the same compound?
A: Non-Toxic

Q: What about the Activity (LNCaP C4-2B [8]) of the same compound?
A: inactive

Q: And the Activity (PNT2 [9])?
A: Non-Toxic

Q: And the inhibition (LNCaP C4-2B [10])?
A: Active

Q: What about the Activity (LNCaP C4-2 [11]) of the same compound?
A: Active

Q: With `COc1cc2c(cc1OC)[C@@H]1C(=O)c3ccc4c(c3O[C@@H]1CO2)C=CC(C)(C)O4` [DEGUELIN] as the compound, how does the Activity (MEF) read?
A: 70%

Q: What about the IC50 [1] of the same compound?
A: 0.0106 µM

Q: Which IC50 [1] does the source give for `C=C(C)[C@H]1Cc2c(ccc3c2O[C@@H]2COc4cc(OC)c(OC)cc4[C@]2(O)C3=O)O1` [ROTENOLONE] here?
A: 0.13 µM

Q: Which Activity (LNCaP C4-2B [12]) does the source give for `C=C(C)[C@H]1Cc2c(ccc3c2O[C@@H]2COc4cc(OC)c(OC)cc4[C@@H]2C3=O)O1` [ROTENONE] here?
A: Active

Q: And the Activity (LNCaP C4-2B [4])?
A: Active

Q: What about the Activity (LNCaP C4-2 [5]) of the same compound?
A: Active

Q: What about the Activity (LNCaP C4-2 [6]) of the same compound?
A: inactive

Q: And the Activity (PNT2 [7])?
A: Non-Toxic

Q: And the Activity (LNCaP C4-2B [8])?
A: inactive

Q: And the Activity (PNT2 [9])?
A: Non-Toxic

Q: And the Activity (PNT2 [13])?
A: Toxic

Q: And the Activity (LNCaP C4-2 [11])?
A: Active

Q: For `COc1cc2c(cc1OC)[C@@H]1C(=O)c3ccc(O)c(CC=C(C)C)c3O[C@@H]1CO2` [ROTENONIC ACID], which IC50 [1] is on record?
A: 1.09 µM

Q: For `COc1cc2c(cc1OC)[C@]1(O)C(=O)c3ccc4c(c3O[C@@H]1CO2)C=CC(C)(C)O4` [TEPHROSIN], which EC50 (LNCaP) is on record?
A: 0.3 to 0.7 µM
